For test [1], the target named is T1, Tryptase beta-1 (Homo sapiens, UniProt Q15661). The experiment in a line: In vitro inhibition of human Tryptase beta.
Target sequence in this assay (Q15661 whole entry): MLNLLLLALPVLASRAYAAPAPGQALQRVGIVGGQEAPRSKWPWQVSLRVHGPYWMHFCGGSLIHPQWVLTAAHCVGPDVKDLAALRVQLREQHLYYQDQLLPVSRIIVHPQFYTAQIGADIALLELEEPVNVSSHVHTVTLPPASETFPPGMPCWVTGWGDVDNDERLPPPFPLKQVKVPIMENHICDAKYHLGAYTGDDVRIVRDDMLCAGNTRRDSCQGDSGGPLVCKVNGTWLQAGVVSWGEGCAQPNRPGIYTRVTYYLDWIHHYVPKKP
Test [2] concerns the target T1, Tryptase beta-1. The experiment in a line: Inhibitory activity of compound was determined against human Tryptase beta; NA= not active (<10% inhibition at 100 uM). The procedure, abridged: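 β-Tryptase chromogenic assay, with absorbance read at 405 nm at 37 °C for 30 min after enzyme addition. […] Percent inhibition came from initial slopes versus the no-inhibitor control, fitted with a four-parameter logistic model.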
Target sequence in this assay (Q15661 31-275 limits assumed): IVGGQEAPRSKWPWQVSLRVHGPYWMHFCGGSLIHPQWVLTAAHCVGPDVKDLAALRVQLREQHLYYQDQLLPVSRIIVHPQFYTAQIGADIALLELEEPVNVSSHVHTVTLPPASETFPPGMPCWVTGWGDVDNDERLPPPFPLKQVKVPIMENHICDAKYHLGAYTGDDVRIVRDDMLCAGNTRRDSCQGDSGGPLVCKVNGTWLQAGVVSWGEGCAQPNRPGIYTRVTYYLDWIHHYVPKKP

Test [3] deals with Cationic trypsin (Bos taurus). The experiment in a line: Beta-Trypsin inhibitory activity of compound was determined; NA= not active (<10% inhibition at 100 uM).
Test [4] concerns the target T1, Tryptase beta-1. The experiment in a line: Inhibitory activity of compound was determined against human Tryptase beta.
Target sequence in this assay (Q15661 whole entry): as the sequence (Q15661 whole entry) above
The nature of test [5]: Ratio of Ki value kallikrein to that of Ki value of tryptase.
Test [6] deals with Cationic trypsin (Bos taurus). Kind of test: Ratio of Ki value of bovine trypsin to that of Ki value of tryptase.
Test [7] can be described thus: Ratio of Ki value plasmin to that of Ki value of tryptase.
For test [8], the target named is Thrombin & trypsin (Homo sapiens) (UniProt P00734+P07477+P07478+P35030). The experiment in a line: Ratio of Ki value thrombin to that of Ki value of tryptase. It counts as protein assay.

Structures are written as SMILES. pIC50, pKi: −log10 of the molar value. Active and inactive are the calls of the source.

What is called pKi is −log10 of the Ki, conventionally taken in molar units. A low value points to a high Ki. As to `CC(=O)N1C[C@H](O)C[C@H]1C(=O)N[C@@H](CCCNC(=N)N)C(=O)c1nc2ccccc2s1`, at Tryptase beta-1 [1], the pKi was 7.66. In the case of `N=C(N)NCCCC(NC(=O)C1CCCC1)C(=O)c1nc2ccccc2s1` (centres undefined), the pKi at Tryptase beta-1 [1] was 7.06.

In turn, `CC(=O)N1CC[C@H]1C(=O)N[C@@H](CCCN=C(N)N)C(=O)c1nc2ccccc2s1` showed a pKi at Tryptase beta-1 [1] of 7.70. The compound `CC(=O)N1C[C@H](O)C[C@H]1C(=O)N[C@@H](CCCNC(=N)N)C(=O)c1nc2ccccc2s1` (stereo in doubt; (2R) 6) showed a pKi at Tryptase beta-1 [1] of 6.42. In the case of `CN[C@H](Cc1ccccc1)C(=O)N1CCC[C@H]1C(=O)N[C@@H](CCCN=C(N)N)C(=O)c1nc2ccccc2s1`, the pKi on Tryptase beta-1 [1] was 8.19. For `N=C(N)NCCCCC(=O)c1nc2ccccc2s1`, the NA result (at Tryptase beta-1 [2]; in test [3]) was “inactive” each time.

At Tryptase beta-1 [1], `CC(=O)N1CCC[C@H]1C(=O)N[C@@H](CCCN=C(N)N)C(=O)c1nc2ccccc2s1` gave a pKi of 7.72. `CC(=O)N1C[C@H](O)C[C@H]1C(=O)NC(CCCN=C(N)N)C(=O)c1nccs1` (some centres undefined) showed a pKi on Tryptase beta-1 [1] of 6.74. On to `N=C(N)c1ccc2nc(Cc3nc4ccc(C(=N)N)cc4[nH]3)[nH]c2c1`, for which the pKi on Tryptase beta-1 [1] is 6.85. This pKi and that of the compound before are within 0.2 log units of each other. In the case of `CC(=O)N1CCC[C@H]1C(=O)NC(CCCN=C(N)N)C(O)c1nc2ccccc2s1` (some centres undefined), the NA entry (on Tryptase beta-1 [2]; in test [3]) was “inactive” throughout.

On Tryptase beta-1 [1], `N=C(N)NCCC[C@H](NC(=O)[C@@H]1CCCN1Cc1ccccc1)C(=O)c1nc2ccccc2s1` had a pKi of 6.60. Broadly, the pIC50 is −log10 of the IC50, conventionally taken in molar units. In turn, `CC(=O)N1CCC[C@@H]1C(=O)N[C@@H](CCCN=C(N)N)C(=O)c1nc2ccccc2s1` showed a negative logarithm of the IC50 (pIC50) against Tryptase beta-1 [4] of 8.70. This compound also had a pKi at Tryptase beta-1 [1] of 4.85. At Tryptase beta-1 [1], `CC(=O)N1CC(=O)C[C@H]1C(=O)N[C@@H](CCCN=C(N)N)C(=O)c1nc2ccccc2s1` had a negative-log Ki (pKi) of 7.14.

Regarding `N=C(N)NCCC[C@H](NC(=O)c1ccc2ccccc2c1O)C(=O)N1CCCC1C(N)=O` (some centres undefined), the Selectivity in test [5] was more than 3000; in test [6], 0.5; in test [7], more than 3000; in test [8], 1.3. Further, the pKi on Tryptase beta-1 [1] was 6.48. As to `COS(=O)(=O)N1CCC[C@H]1C(=O)N[C@@H](CCCN=C(N)N)C(=O)c1nc2ccccc2s1`, the pKi at Tryptase beta-1 [1] was 7.48.

Turning to `CC(=O)NCC(=O)N[C@@H](CCCN=C(N)N)C(=O)c1nc2ccccc2s1`, the negative logarithm of the Ki (pKi) at Tryptase beta-1 [1] was 6.33. Take `CC(=O)N1C[C@H](O)C[C@H]1C(=O)NC(CCCN)C(=O)c1nc2ccccc2s1` (some centres undefined): at Tryptase beta-1 [1], the pKi was 7.05. This pKi is 0.72 log units higher than that of the compound before. In turn, `CC(=O)N1C[C@H](O)C[C@H]1C(=O)N[C@@H](CCCNC(=N)N)C(=O)c1nc2ccccc2s1` (stereo in doubt; (2S) 6) gave a pKi at Tryptase beta-1 [1] of 8.00. This pKi is 0.95 log units higher than that of the compound before. Compound `CC(=O)N1CC=C[C@H]1C(=O)N[C@@H](CCCN=C(N)N)C(=O)c1nc2ccccc2s1` had a negative logarithm of the Ki (pKi) on Tryptase beta-1 [1] of 7.42. This pKi is 0.58 log units lower than that of the compound before. With `CC(=O)N[C@@H](CC(C)C)C(=O)N[C@@H](CCCN=C(N)N)C(=O)c1nc2ccccc2s1`, the pKi on Tryptase beta-1 [1] was 7.39. Turning to `CCCC(NC(=O)[C@@H]1C[C@@H](O)CN1C(C)=O)C(=O)c1nc2ccccc2s1` (some centres undefined), the NA entry (at Tryptase beta-1 [2]; in test [3]) was “inactive” in each case.

For the origin of these results see ChEMBL document CHEMBL1145070, “Potent, small-molecule inhibitors of human mast cell tryptase. Antiasthmatic action of a dipeptide-based transition-state analogue containing a benzothiazole ketone” (J Med Chem, 2003).
